Arbovirus anti: blocks arbovirus infection; arbovirus infection cell-based antiviral screen; inhibition, % at 10 µM; 200,000 tested, 0.37% active; in the data active = inhibition above about 30%
Hck Nef HTS: blocks Nef-activated human Hck kinase. P08631. Recombinant Hck-YEEI plus Nef, Z-Lyte FRET kinase assay. inhibition, % at 20 µM. 220,000 tested, 0.68% active. AID 463187;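 active = Hck-Nef kinase inhibition above about 50%, limit read from the data; inactive = inhibition below that limit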;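 note: 0% = DMSO with Hck plus Nef and 100% = Hck alone without Nef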
Target sequence (P08631 whole entry, looked up): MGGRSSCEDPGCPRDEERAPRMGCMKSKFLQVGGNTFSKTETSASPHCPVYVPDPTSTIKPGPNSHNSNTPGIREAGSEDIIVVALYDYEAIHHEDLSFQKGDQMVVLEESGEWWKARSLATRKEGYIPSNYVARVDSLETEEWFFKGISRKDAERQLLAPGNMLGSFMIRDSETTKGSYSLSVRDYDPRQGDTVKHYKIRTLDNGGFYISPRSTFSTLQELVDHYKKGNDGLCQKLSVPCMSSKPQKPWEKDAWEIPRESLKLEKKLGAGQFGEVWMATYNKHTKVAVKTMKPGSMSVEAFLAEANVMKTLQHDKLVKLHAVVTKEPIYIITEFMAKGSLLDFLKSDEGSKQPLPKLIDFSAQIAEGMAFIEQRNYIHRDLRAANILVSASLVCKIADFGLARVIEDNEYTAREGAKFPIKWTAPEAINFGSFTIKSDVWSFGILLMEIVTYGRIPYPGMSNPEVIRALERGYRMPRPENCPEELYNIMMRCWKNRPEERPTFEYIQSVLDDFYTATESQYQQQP
NCF1 inh: p47phox (human) inhibition. p47phox/p22phox peptide binding, fluorescence polarization, 2 h. 220,000 tested, 0.53% active. inhibition, % at 24.7 µM;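 active = inhibition above about 30%, limit read from the data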;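 note: 0% = p47phox with labelled peptide and 100% = labelled peptide alone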
Calb biofilm kill: mixture kills Candida albicans biofilm cells | C. albicans biofilm persisters + clotrimazole, fluorescence viability; primary screen in compound mixtures of four per well | AID 1242 | inhibition, % at 7.6 µM | 120,000 tested, 0.02% active;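 active = inhibition above 30.3% in the primary screen of four-compound pools, then above 30% when the compound was retested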;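 note: compounds exposed to preformed 24 h biofilms for 48 h; 0% = untreated biofilm control and 100% = clotrimazole plus chlorhexidine kill blank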
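System: C. albicans CAF4-2 wild-type biofilms; Medium: RPMI/MOPS medium, pH 7.0; Reagent: Clotrimazole, 50 µg/mL; Times: biofilm formation 24 h, compound exposure 48 h, 37 °C; Detection: 2-h Alamar Blue fluorescence, 535/590 nm excitation/emission; Evaluation: percent inhibition of biofilm viability.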
WT yeast gro inh: growth inhibition of WT yeast, mitochondrial fusion screen; mitochondrial fusion phenotypic screen, WT strain; inhibition, % at 10 µM; 190,000 tested, 2.1% active; AID 1362; in the data active = inhibition above about 58%; tested in S. cerevisiae
RAM network inh: blocks the yeast RAM network; AID 868; S. cerevisiae dse1pr::URA3 reporter, 5-FOA growth OD615, 2 d; analog-sensitive cbk1-as2 kinase mutant strain; inhibition, % at 50 µM; 190,000 tested, 1.8% active;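 active = inhibition above a set limit, 3 SD over mean compound inhibition, cut at about 8.4% in these data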;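 note: 0% = DMSO-only wells with no growth and 100% = 10 µM 1-NA-PP1 full growth; inhibition rescues growth on 5-FOA so higher OD means more RAM inhibition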
Active calls of the source: *; . = no result shown. Only some compounds are listed: those with a hit (about 4.6% of all), similar ones and a draw of the others.

SMILES	Arbovirus anti	Hck Nef HTS	NCF1 inh	Calb biofilm kill	WT yeast gro inh	RAM network inh
c1csc(-c2nc3c4ccccc4c4ccccc4c3[nH]2)c1	13.6	-0.1	-25.1	13.2	79.6*	2.6
COc1ccc(CCN2C(=O)CC(N3CCN(C/C=C/c4ccccc4)CC3)C2=O)cc1OC (stereo not given)	.	11.6	-0.7	9.2	.	.
CCn1c2ccccc2c2cc(NC(=O)CSc3nccc(=O)[nH]3)ccc21	1.3	24.7	-13.4	12.2	-10.2	3.6
CCN(CC)C(=O)Cn1nc(-c2ccccc2O)nc1SCC(=O)Nc1ccc(OC)cc1	6.0	1.0	-5.4	.	-7.0	0.5
COc1ccc(OCC(=O)NNc2c3ccccc3nc3ccccc23)cc1	-7.4	1.5	-22.9	.	63.8*	1.8
Cc1cccc(-n2c(C)cc(/C=C3\C(=N)N4N=C(CC(C)C)SC4=NC3=O)c2C)c1	11.5	4.7	-18.6	10.0	2.4	7.9
Cc1ccc(/C=N\NC(=O)CCc2n[nH]c(=O)[nH]c2=O)o1	1.5	-2.2	6.4	10.5	7.8	3.1
Cc1ccc(COc2ccsc2-c2n[nH]c(=S)n2C)cc1	-15.6	-1.1	-3.7	.	-16.9	4.0
Cc1cccc(-n2[nH]c3c4c(ccc3c2=O)C(=O)c2ccccc2C4=O)c1	-16.7	0.0	49.7*	2.5	40.2	7.7
Cc1sc(NC(=O)c2ccccc2)c(C(c2ccc(Cl)cc2)N2CCN(CCO)CC2)c1C (stereo not given)	-37.9	7.8	-11.2	9.6	90.7*	0.8
CC1CC(C)CN(c2ccc(C(=O)NCc3ccc4c(c3)OCO4)cc2[N+](=O)[O-])C1 (stereo not given)	-6.5	1.2	-5.6	3.2	29.1	5.0
COc1ccc(NC(=S)Nc2cc(-c3ccccc3)[nH]n2)cc1Cl	14.6	-0.4	-14.8	.	65.7*	2.5
C1CN(c2nc3nonc3nc2N2C[C@H]3CC[C@H]2C3)CCS1	7.5	26.3	-4.0	9.0	-16.9	-0.2
CCOC(=O)c1ccc(Nc2ncnc3nc[nH]c23)cc1	-7.2	6.1	2.5	.	.	5.8
CCOc1ccc(NC(=O)Cn2nnc(C(=O)NCc3ccccc3OC)c2N)cc1	-3.6	4.0	-0.7	.	-8.3	9.9*
Clc1cccc(Cl)c1/C=C/c1nc2ccccc2[nH]1	-13.3	0.9	-11.9	.	81.4*	0.8
CC(C)OCCCNS(=O)(=O)c1ccc2ccccc2c1	2.3	1.4	-3.3	.	6.8	-0.7
COc1ccccc1C1C2=C(N=c3s/c(=C/c4cccc(OCC(=O)O)c4)c(=O)n31)c1ccccc1CC2 (stereo not given)	41.3*	21.8	-45.2	12.0	11.3	6.5
CCOC(=O)N1CCN(c2nc(C(F)(F)F)nc3c(C)cc(C)cc23)CC1	4.3	7.5	-23.1	.	3.5	7.0
CCOc1cc(Br)c(Br)c(C=Nc2ccc(NC(C)=O)cc2)c1O	-5.2	62.6*	-192.7	18.4	-4.3	-0.8
CNc1sc(C(=O)c2ccccc2F)c(N)c1-c1nc2ccccc2s1	9.7	-1.5	-7.1	.	20.2	3.4
NC(=O)CN1C(=O)/C(=c2\sc3nc(=O)c(Cc4ccccc4)nn3c2=O)c2ccccc21	.	14.1	9.2	18.7	.	.
COc1cc(/C=C2\SC(=S)NC2=O)ccc1OS(=O)(=O)c1ccccc1	-16.2	16.7	-51.7	10.9	79.2*	4.9
COc1ccc(N2CC(C(=O)NC3=NCCS3)CC2=O)cc1 (stereo not given)	2.5	13.5	-5.1	10.6	12.5	0.8
CC(=O)OC[C@H]1O[C@@H](n2ncc(=O)[nH]c2=O)[C@H](OC(C)=O)[C@@H]1OC(C)=O	60.1*	-1.8	-1.9	17.5	4.2	1.2
SMILES	Arbovirus anti	Hck Nef HTS	NCF1 inh	Calb biofilm kill	WT yeast gro inh	RAM network inh
Cc1ccccc1NC(=O)OCc1cccnc1Sc1ccc(Cl)cc1	7.9	0.5	-11.9	.	-1.6	9.9*
CCOC(=O)c1sc(NC(=O)CSc2nccc(C)n2)nc1C	14.3	24.7	3.9	6.7	0.6	8.5*
CCOC(=O)C1=C(O)/C(=C/c2ccc(C)o2)SC1=NC(=O)c1ccccc1C	.	55.3*	.	.	.	.
CC(=O)Nc1nc(COc2ccc3ccccc3c2)cs1	26.1	-14.2	3.4	.	-4.4	1.6
CC(C)n1cc(/C=N/NC(=O)COc2cccc3cccnc23)c2ccccc21	17.1	74.2*	45.5*	0.6	-3.5	1.5
CCOC(=O)CSc1nc2ccccc2c(=O)n1CC(C)C	-5.0	-4.9	.	7.8	-1.9	2.1
CCC(c1nnnn1C(C)(C)C)N1CCN(c2cc(Cl)ccc2C)CC1 (stereo not given)	2.0	-0.4	-2.3	.	72.7*	1.2
COC(=O)CSc1ncnc2scc(-c3ccccc3)c12	.	9.5	-8.7	30.3	.	.
CCCCNc1cnn(-c2ccccc2)c(=O)c1Cl	0.1	18.5	5.2	13.2	-14.5	-0.4
Cc1nn(-c2ccccc2)c2sc(-c3n[nH]c(=S)o3)cc12	-14.5	0.6	-51.6	.	-3.9	-0.3
O=C(CS(=O)(=O)c1c[nH]c2ccccc12)N1CCc2ccccc21	3.3	16.8	-2.6	15.0	-3.4	4.5
Fc1ccccc1COc1ccc2ccccc2c1CNc1nn[nH]n1	31.1*	13.4	0.3	20.3	-7.6	4.4
Cc1ccc(N(C)C(=O)c2ccc3c(Cl)c4c(nc3c2)CCC4)cc1C	-33.1	-7.4	-5.1	11.4	82.7*	-1.2
NC(=O)COC(=O)c1cc([N+](=O)[O-])ccc1NCCO	.	7.3	-5.2	26.8	.	.
COc1ccc(CN(C)C2c3ccccc3-c3ccccc32)cc1	-10.5	-0.7	-15.9	10.7	69.2*	0.7
O=C(COc1ccc(Cl)cc1Cl)N1CCCN(C(=O)COc2ccc(Cl)cc2Cl)CC1	-33.8	9.3	-19.4	.	75.9*	3.3
CC(C)(C)C(=O)Cn1c(=N)n(Cc2ccccc2Cl)c2ccccc21	-1.3	1.3	-8.5	.	14.2	1.7
COc1cccc(/C=C2\N=C(SC)SC2=O)c1OC	0.9	-0.4	-3.7	.	9.4	9.6*
Cc1cccc(NC(=S)N/N=C/c2ccc3c(c2)OCO3)c1	-1.5	2.5	-2.1	7.6	60.0*	3.3
Cc1nn(-c2ccccc2)c(N)c1N=Nc1ccc2ccccc2c1	-19.7	3.7	-22.2	-1.3	70.1*	6.3
Cc1onc(-c2ccccc2Cl)c1C(N)=O	14.5	6.8	-23.6	.	-7.3	1.1
COc1ccc(C2CC(c3cccs3)=NN2c2nc(-c3ccccc3)cs2)cc1OC (stereo not given)	-3.0	3.4	-61.3	.	-6.9	7.8
C=CCSC1=N/C(=C\c2cc(OCC)c(OC(C)=O)c([N+](=O)[O-])c2)C(=O)S1	3.9	83.5*	-10.8	-0.1	34.7	2.8
Cc1cc2nnc(SCC(=O)N3CCCCC3)n2c(N)n1	2.6	17.9	-23.9	28.5	-0.4	0.1
CCCCNC(=O)NNc1nc(Cl)cc(C)c1C#N	9.1	-8.3	5.8	17.1	2.7	1.4
Cc1nc2ccccc2c(=O)n1NC(=O)CCC(=O)O	6.8	9.3	1.2	10.2	-3.8	0.8

Compound activity from PubChem.
